A selection: hits, their analogues and other compounds. The true share with any hit is near 2.5%.
MT1-MMP txn act = MT1-MMP promoter transcription activation; HT1080 MT1-MMP promoter luciferase reporter, luminescence, overnight; active compounds read high; AID 750; 86,000 compounds, 0.16% hits; activation factor at 10 µM;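 active = activation factor of at least 2 for MT1-MMP transcription at 10 µM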
RORA act = activators of human nuclear receptor RORA. P35398. CHO-K1 Gal4-RORA LBD luciferase reporter, luminescence; percent increase over mock-subtracted basal signal. activation, % at 10 µM. 65,000 compounds, 1.5% hits. AID 560;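 active = activation above the mean of all tested compounds plus 3 SD, cut at about 49% in these data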;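 note: 0% = DMSO-treated RORA cells and 100% = added signal equal to DMSO minus mock-transfected cells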
ROCK2 inh = blocks human Rho kinase 2 activity; AID 604; inhibition, % at 6 µM; 60,000 compounds, 0.35% hits; purified ROCK2, Kinase-Glo ATP depletion luminescence;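 active = inhibition above the screen-wide mean inhibition plus 3 SD, cut at about 18% in these data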;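 note: plate controls were DMSO wells for no effect and Y-27632 control wells after no-enzyme background subtraction for full effect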
JNK3 inh = inhibitors of human JNK3 kinase; AID 746; inhibition, % at 8 µM; purified JNK3 kinase activity, HTS; 60,000 compounds, 0.61% hits; P53779; in the data active = inhibition above about 17%;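 note: 0% = DMSO and 100% = reference inhibitor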
Target sequence (P53779 whole entry, looked up): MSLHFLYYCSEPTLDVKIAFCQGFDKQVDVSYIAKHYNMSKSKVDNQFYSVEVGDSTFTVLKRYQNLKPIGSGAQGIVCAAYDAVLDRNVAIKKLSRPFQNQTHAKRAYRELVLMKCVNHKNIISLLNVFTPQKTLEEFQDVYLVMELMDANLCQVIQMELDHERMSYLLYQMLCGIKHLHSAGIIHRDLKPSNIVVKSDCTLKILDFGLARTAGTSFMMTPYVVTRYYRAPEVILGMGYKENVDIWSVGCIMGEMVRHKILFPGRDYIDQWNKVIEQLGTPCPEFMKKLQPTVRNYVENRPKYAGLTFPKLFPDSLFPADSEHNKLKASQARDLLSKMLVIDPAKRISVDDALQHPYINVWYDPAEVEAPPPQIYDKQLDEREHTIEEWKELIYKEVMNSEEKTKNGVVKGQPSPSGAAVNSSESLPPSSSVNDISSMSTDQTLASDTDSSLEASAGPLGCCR
SF1 activator = activators of human nuclear receptor SF-1 | Q13285 | CHO-K1 Gal4-SF-1 LBD luciferase reporter; % increase over DMSO SF-1-specific signal | activation, % at 10 µM | 65,000 compounds, 1.9% hits;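 active = activation above the mean activation of all tested compounds plus 3 SD, cut at about 50% in these data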
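Assay system – CHO-K1 cells with Gal4–hSF-1 LBD chimera plus Gal4-driven luciferase · Quantity – 4,000 cells per well · Times – compound added 1 h post-seeding, 20 h exposure at 37 °C, 5% CO2 · Measured by – luciferase light emission · Benchmarks – DMSO and mock-transfected background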
PKA kinase inh = PKA (human) kinase inhibition. P17612. PKA Kemptide phosphorylation, Kinase-Glo ATP luminescence. 65,000 compounds, 0.1% hits. inhibition, % at 6 µM;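 active = inhibition above the screen-wide mean inhibition plus 3 SD, cut at about 21% in these data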
* marks the source's active call; other numbers are inactive results; . = no result given.

SMILES	MT1-MMP txn act	RORA act	ROCK2 inh	JNK3 inh	SF1 activator	PKA kinase inh
COCCNC(=O)C(c1ccc(F)cc1)N(CC1CCCO1)C(=O)CCC(=O)Nc1ccccn1 (stereo not given)	1.1	13	7	8	7	11
Cn1c(C(=O)NCc2cccs2)cc2oc3ccccc3c21	1	60*	6	6	54*	11
Cc1nnc2sc(-c3cc4ccccc4o3)nn12	1.3	57*	-5	3	34	-7
COC(=O)c1c(C#N)c(N)nc2c1CCCC2	1	-5	4	19*	-4	2
CCCOc1ccc(S(=O)(=O)n2cc(Br)c(=O)[nH]c2=O)cc1	1	50*	-3	-7	22	-7
CCC1CCCCN1c1nc(-c2ccncc2)nc2ccccc12 (stereo not given)	.	-7	15	-7	7	62*
CCN1CCN(CCCNc2ncnc3nc[nH]c23)CC1	0.9	-34	7	5	-6	7
CC1CCCN(c2oc(-c3cccc4ccccc34)nc2C#N)C1 (stereo not given)	1.6	23	-4	-1	0	-3
O=C(Nc1ccc2c(c1)ncn2-c1ccccc1)c1ccco1	0.5	52*	13	-5	28	13
CCOc1ccc2nc(N3CCC(C(=O)N4CCN(C5CCCCC5)CC4)CC3)sc2c1	.	27	4	5	24	-5
CCC1CCCCN1c1nc(-c2cccc(OC)c2O)nc2ccccc12 (stereo not given)	1.2	-5	11	-5	9	6
COCCn1c(SCc2nc3ccccc3s2)nc2ccccc21	1.7	44	2	1	50*	-3
Cn1ncc2c1ncn1nc(CCc3ccccc3)nc21	1.5	44	6	2	50*	11
O=C(Nc1ccccc1)N1CCc2ccccc21	1.2	.	.	.	.	.
Nc1cc(N)nc(SCc2ccccc2)n1	1.2	21	-3	-5	54*	-3
Cc1ccc(OCCNS(=O)(=O)c2cccs2)cc1	1.3	16	5	7	23	6
Cc1nn(-c2ccccc2)c2sc(C(=O)N3CCOCC3)cc12	1.9	58*	-2	3	94*	-4
CCOC(=O)C1=C(CSc2nc(-c3ccncc3)ccc2C#N)OC(N)=C(C#N)C1c1cccnc1 (stereo not given)	1	-16	21*	-7	-12	5
CC(=O)N1CCc2cc(S(=O)(=O)NCCC(=O)NC3CCCc4ccccc43)ccc21 (stereo not given)	1	-6	-3	-6	-10	-3
c1ccc2c(c1)CCN(CCCNc1nc3ccccc3n3cnnc13)C2	1.1	5	2	0	16	4
CCOC(=O)C1=C(c2ccccc2)Nc2nc(C)nn2C1c1cccc(OC)c1OC (stereo not given)	1.1	6	3	-5	-10	-7
COCCn1c(C)cc(C(=O)COC(=O)c2ccc(NC(=O)CC#N)cc2)c1C	1.2	.	.	.	.	.
O=C(NCc1cccc(C(F)(F)F)c1)C1CCN(c2ncccn2)CC1	1.1	-11	7	0	5	13
COCCN(CC(=O)NCc1ccccc1)C(=O)CCC(=O)Nc1nccs1	1.1	4	8	7	15	12

Screens: PubChem, several laboratories
